Converted amounts (≈) assume the structure as drawn. The source made the active and inactive calls. The calls are words filed in the database; no cut-off is given here.
Tests used:
Pseudomonas aeruginosa [1] = assay: Antibacterial activity against Pseudomonas aeruginosa PAO1 ATCC 47085 incubated overnight by microbroth dilution method; type: functional
Procedure, shortened: (§1)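 Bacteria grown in LB medium. CLSI microbroth dilution in 96-well plates, overnight at 37 °C without shaking. MIC99 taken as the lowest concentration giving complete growth inhibition. Three independent determinations, reported as mean ± SD.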

Staphylococcus aureus [2] = assay: Bactericidal activity against Staphylococcus aureus RN4220 ATCC 35556 in stationary-phase assessed as reduction in bacterial burden at 4 times MIC99 after 2 to 6 hrs by time-kill assay; type: functional, organism-based
Procedure, shortened: (§2)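 Overnight cultures washed and resuspended in PBS, then diluted 100-fold into LB (exponential-phase model) or into 1% PBS (stationary-phase model). Test agent added at 4× MIC99. Incubated at 37 °C with shaking at 200 rpm. CFU counted on LB agar at 0, 2, 4 and 6 h.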

Pseudomonas aeruginosa [3] = assay: Antibiofilm activity against Pseudomonas aeruginosa PAO1 ATCC 47085 after 24 hrs by crystal violet staining-based spectrophotometry; type: functional, organism-based
Procedure, shortened: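 PAO1 grown 2 h in LB at 37 °C with shaking, then diluted 1:1000 in 10% LB-PBS to 3 × 10⁵ CFU/mL. Inoculum mixed with serially diluted compound under pegged lids and incubated 24 h at 37 °C static. Peg biofilms washed, stained 15 min with 0.1% crystal violet, and dye eluted in 95% ethanol and read at 600 nm.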

Pseudomonas aeruginosa [4] = assay: Bactericidal activity against Pseudomonas aeruginosa PAO1 ATCC 47085 in exponential-phase assessed as reduction in bacterial burden at 4 times MIC99 upto 6 hrs by time-kill assay; type: functional; procedure, shortened: as §2
Staphylococcus aureus [5] = assay: Bactericidal activity against Staphylococcus aureus RN4220 ATCC 35556 in stationary-phase assessed as reduction in bacterial burden at 4 times MIC99 after 4 hrs by time-kill assay; type: functional
Procedure, shortened: (§3)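 Overnight LB cultures of RN4220 or PAO1 washed and resuspended in PBS, then diluted 100-fold into LB (exponential phase) or 1% PBS (stationary phase). Compound added at 4× MIC99, and cultures shaken at 200 rpm at 37 °C. Viable counts taken by dilution plating on LB agar at 0, 2, 4 and 6 h.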

Staphylococcus aureus [6] = assay: Bactericidal activity against Staphylococcus aureus RN4220 ATCC 35556 in exponential-phase assessed as reduction in bacterial burden at 4 times MIC99 after 2 to 6 hrs by time-kill assay; type: functional, organism-based; procedure, shortened: as §2
Escherichia coli = assay: Antibacterial activity against Escherichia coli ANS1 incubated overnight by microbroth dilution method; type: functional; procedure, shortened: as §1
Staphylococcus aureus [7] = assay: Antibacterial activity against Staphylococcus aureus RN4220 ATCC 35556 incubated overnight by microbroth dilution method; type: functional; procedure, shortened: as §1
Pseudomonas aeruginosa [8] = assay: Bactericidal activity against Pseudomonas aeruginosa PAO1 ATCC 47085 in stationary-phase assessed as reduction in bacterial burden at 4 times MIC99 after 4 hrs by time-kill assay; type: functional, organism-based; procedure, shortened: as §2
Pseudomonas aeruginosa [9] = assay: Antibiofilm activity against Pseudomonas aeruginosa PAO1 ATCC 47085 at < 1024 ug/ml after 24 hrs by crystal violet staining-based spectrophotometry; type: functional, organism-based
Procedure, shortened: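 PAO1 grown 2 h in LB at 37 °C with shaking, then diluted 1:1000 in 10% LB-PBS to 3 × 10⁵ CFU/mL and mixed with serially diluted compound. Biofilms grown on peg lids 24 h at 37 °C, static. Pegs washed, stained with 0.1% crystal violet for 15 min, dye eluted in 95% ethanol and read at 600 nm. Control was 10% LB-PBS.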

Staphylococcus aureus [10] = assay: Bactericidal activity against Staphylococcus aureus RN4220 ATCC 35556 assessed as reduction in bacterial burden; type: functional, organism-based; procedure, shortened: as §3
Pseudomonas aeruginosa [11] = assay: Bactericidal activity against Pseudomonas aeruginosa PAO1 ATCC 47085 assessed as reduction in bacterial burden; type: functional, organism-based; procedure, shortened: as §3
Caenorhabditis elegans [12] = assay: Toxicity in Caenorhabditis elegans N2 assessed as effect on viable eggs production treated at high concentration; type: organism-based; conditions: in vivo
Procedure, shortened: (§4)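 C. elegans N2 kept on NGM agar at 22 °C. Compound mixed into molten NGM agar at 64 μg/mL. L4 adults, L1 juveniles and synchronized eggs transferred onto test plates and held at 22 °C for 96 h. Death, development and egg production checked every 12 h.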

Caenorhabditis elegans [13] = assay: Toxicity in juvenile L1 stage of Caenorhabditis elegans N2 assessed as nematode death at 64 ug/ml incubated for 96 hrs measured every 12 hrs; type: organism-based; conditions: in vivo; procedure, shortened: as §4
Pseudomonas aeruginosa [14] = assay: Antibacterial activity against Pseudomonas aeruginosa PAO1 ATCC 47085 assessed as increase in outer membrane permeability at 4 times MIC99 by fluorescent probe 1-N-phenylnaphthylamine based fluorescence assay; type: functional, organism-based
Procedure, shortened: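 P. aeruginosa PAO1 from a culture at OD600 ~0.5, washed and resuspended in 5 mM HEPES pH 7.2. NPN added to 10 μM final and sodium azide to 10 mM final, then 30 min at room temperature in darkness. Compound added at 4× or 1× MIC99 and NPN fluorescence recorded continuously (ex 350/em 420 nm). Gentamicin at 4× MIC99 as positive control. Three independent experiments.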

## CCn1cc(C(=O)O)c(=O)c2cc(F)c(N3CCNCC3)cc21 [NORFLOXACIN]
Pseudomonas aeruginosa [1]
  MIC99: 0.5 µg/mL (≈ 1.57 µM)
Staphylococcus aureus [2]
  Activity: inactive
Pseudomonas aeruginosa [3]
  Activity: Active
Pseudomonas aeruginosa [4]
  Activity: 4 deltalog10CFU/ml
Staphylococcus aureus [5]
  Activity: 2 deltalog10CFU/ml
Staphylococcus aureus [6]
  Activity: Active
Escherichia coli
  MIC99: 0.25 µg/mL (≈ 0.783 µM)
Staphylococcus aureus [7]
  MIC99: 0.5 µg/mL (≈ 1.57 µM)

## NC[C@H]1O[C@H](O[C@H]2[C@H](O)[C@@H](O[C@H]3O[C@H](CO)[C@@H](O)[C@H](N)[C@H]3O)[C@H](N)C[C@@H]2N)[C@H](O)[C@@H](O)[C@@H]1O [KANAMYCIN]
Pseudomonas aeruginosa [1]
  MIC99: 32 µg/mL (≈ 66 µM)
Staphylococcus aureus [2]
  Activity: inactive
Pseudomonas aeruginosa [4]
  Activity: inactive
Pseudomonas aeruginosa [8]
  Activity: inactive
Pseudomonas aeruginosa [9]
  Activity: inactive
Staphylococcus aureus [6]
  Activity: Active
Escherichia coli
  MIC99: 8 µg/mL (≈ 16.5 µM)
Staphylococcus aureus [7]
  MIC99: 8 µg/mL (≈ 16.5 µM)

## NCCCCNCCCN [SPERMIDINE]
Pseudomonas aeruginosa [1]
  MIC99: > 512 µg/mL
Escherichia coli
  MIC99: > 512 µg/mL
Staphylococcus aureus [7]
  MIC99: > 512 µg/mL

## CC1(C)S[C@@H]2[C@H](NC(=O)[C@H](N)c3ccccc3)C(=O)N2[C@H]1C(=O)O [AMPICILLIN]
Pseudomonas aeruginosa [1]
  MIC99: 128 µg/mL (≈ 366 µM)
Staphylococcus aureus [2]
  Activity: inactive
Pseudomonas aeruginosa [4]
  Activity: inactive
Pseudomonas aeruginosa [8]
  Activity: inactive
Staphylococcus aureus [6]
  Activity: Active
Staphylococcus aureus [7]
  MIC99: 0.125 µg/mL (≈ 0.358 µM)

## Cl.Cl.S=C(NCCCNCCCCCNCCCNC(=S)NCc1ccccc1)NCc1ccccc1
Pseudomonas aeruginosa [1]
  MIC99: 256 µg/mL
Escherichia coli
  MIC99: 32 µg/mL
Staphylococcus aureus [7]
  MIC99: 32 µg/mL

## S=C(NCCCNCCCCNCCCNC(=S)NC(c1ccccc1)c1ccccc1)NC(c1ccccc1)c1ccccc1
Pseudomonas aeruginosa [1]
  MIC99: 10.4 µg/mL (≈ 15.9 µM)
Escherichia coli
  MIC99: 6.2 µg/mL (≈ 9.49 µM)
Staphylococcus aureus [7]
  MIC99: 3.8 µg/mL (≈ 5.82 µM)

## Cl.Cl.O=C(NCCCNCCCCCNCCCNC(=O)NC(c1ccccc1)c1ccccc1)NC(c1ccccc1)c1ccccc1
Pseudomonas aeruginosa [1]
  MIC99: 13.3 µg/mL
Escherichia coli
  MIC99: 6 µg/mL
Staphylococcus aureus [7]
  MIC99: 10.7 µg/mL

## O=[N+]([O-])c1ccc(O)c([N+](=O)[O-])c1
Staphylococcus aureus [10]
  Activity: Active
Pseudomonas aeruginosa [11]
  Activity: Active

## NCCCNCCCCNCCCN [SPERMINE]
Pseudomonas aeruginosa [1]
  MIC99: > 512 µg/mL
Escherichia coli
  MIC99: > 512 µg/mL
Staphylococcus aureus [7]
  MIC99: > 512 µg/mL

## O=c1[nH]cc(F)c(=O)[nH]1 [FLUOROURACIL]
Caenorhabditis elegans [12]
  Activity: Toxic
Caenorhabditis elegans [13]
  Activity: Toxic

## Cl.Cl.O=C(NCCCNCCCCCNCCCNC(=O)Nc1ccccc1)Nc1ccccc1
Pseudomonas aeruginosa [1]
  MIC99: > 256 µg/mL
Escherichia coli
  MIC99: > 256 µg/mL
Staphylococcus aureus [7]
  MIC99: > 256 µg/mL

## O=C(NCCCCCCCCCCCCNC(=O)NCC(c1ccccc1)c1ccccc1)NCC(c1ccccc1)c1ccccc1
Pseudomonas aeruginosa [1]
  MIC99: > 256 µg/mL
Escherichia coli
  MIC99: > 256 µg/mL
Staphylococcus aureus [7]
  MIC99: > 256 µg/mL

## O=C(NCCCNCCCCNCCCNC(=O)NCC(c1ccccc1)c1ccccc1)NCC(c1ccccc1)c1ccccc1
Pseudomonas aeruginosa [1]
  MIC99: 18.6 µg/mL (≈ 28.7 µM)
Escherichia coli
  MIC99: 4.4 µg/mL (≈ 6.78 µM)
Staphylococcus aureus [7]
  MIC99: 11.3 µg/mL (≈ 17.4 µM)

## COLISTIN
Pseudomonas aeruginosa [1]
  MIC99: < 0.125 µg/mL
Staphylococcus aureus [10]
  Activity: Active
Staphylococcus aureus [7]
  MIC99: > 16 µg/mL
Pseudomonas aeruginosa [11]
  Activity: Active

## O=C(NCCCCCCCCCCCNC(=O)NCCC(c1ccccc1)c1ccccc1)NCCC(c1ccccc1)c1ccccc1
Pseudomonas aeruginosa [1]
  MIC99: > 256 µg/mL
Escherichia coli
  MIC99: > 256 µg/mL
Staphylococcus aureus [7]
  MIC99: > 256 µg/mL

## Cl.Cl.S=C(NCCCNCCCCCNCCCNC(=S)NCCC(c1ccccc1)c1ccccc1)NCCC(c1ccccc1)c1ccccc1
Pseudomonas aeruginosa [1]
  MIC99: 32 µg/mL
Escherichia coli
  MIC99: 10 µg/mL
Staphylococcus aureus [7]
  MIC99: 9.3 µg/mL

## Cl.Cl.S=C(NCCCNCCCCCNCCCNC(=S)NC(c1ccccc1)c1ccccc1)NC(c1ccccc1)c1ccccc1
Pseudomonas aeruginosa [1]
  MIC99: 13.3 µg/mL
Escherichia coli
  MIC99: 6 µg/mL
Staphylococcus aureus [7]
  MIC99: 6.7 µg/mL

## GENTAMICIN [listing 1 of 2 here]
Caenorhabditis elegans [12]
  Activity: Toxic
Caenorhabditis elegans [13]
  Activity: Toxic

## Cl.Cl.O=C(NCCCNCCCCCNCCCNC(=O)NCCC(c1ccccc1)c1ccccc1)NCCC(c1ccccc1)c1ccccc1
Pseudomonas aeruginosa [1]
  MIC99: 26.7 µg/mL
Escherichia coli
  MIC99: 6 µg/mL
Staphylococcus aureus [7]
  MIC99: 13.3 µg/mL

## CN(C)[C@@H]1C(O)=C(C(N)=O)C(=O)[C@@]2(O)C(O)=C3C(=O)c4c(O)cccc4[C@@](C)(O)[C@H]3C[C@@H]12
Pseudomonas aeruginosa [3]
  Activity: Active

## S=C(NCCCCCCCCCCCCNC(=S)NC(c1ccccc1)c1ccccc1)NC(c1ccccc1)c1ccccc1
Pseudomonas aeruginosa [1]
  MIC99: > 256 µg/mL
Escherichia coli
  MIC99: > 256 µg/mL
Staphylococcus aureus [7]
  MIC99: > 256 µg/mL

## O=C(NCCCCCCCCCCCCNC(=O)NC(c1ccccc1)c1ccccc1)NC(c1ccccc1)c1ccccc1
Pseudomonas aeruginosa [1]
  MIC99: > 256 µg/mL
Escherichia coli
  MIC99: > 256 µg/mL
Staphylococcus aureus [7]
  MIC99: > 256 µg/mL

## Cl.Cl.O=C(NCCCNCCCCCNCCCNC(=O)NCc1ccccc1)NCc1ccccc1
Pseudomonas aeruginosa [1]
  MIC99: 213 µg/mL
Escherichia coli
  MIC99: 64 µg/mL
Staphylococcus aureus [7]
  MIC99: 107 µg/mL

## S=C(NCCCNCCCCNCCCNC(=S)NCCC(c1ccccc1)c1ccccc1)NCCC(c1ccccc1)c1ccccc1
Pseudomonas aeruginosa [1]
  MIC99: 29.2 µg/mL (≈ 41.2 µM)
Escherichia coli
  MIC99: 10.4 µg/mL (≈ 14.7 µM)
Staphylococcus aureus [7]
  MIC99: 4.9 µg/mL (≈ 6.91 µM)

## Cl.Cl.O=C(NCCCNCCCCCNCCCNC(=O)NCC(c1ccccc1)c1ccccc1)NCC(c1ccccc1)c1ccccc1
Pseudomonas aeruginosa [1]
  MIC99: 26.7 µg/mL
Escherichia coli
  MIC99: 4 µg/mL
Staphylococcus aureus [7]
  MIC99: 18.7 µg/mL

## GENTAMICIN [listing 2 of 2 here]
Pseudomonas aeruginosa [14]
  Activity: Active

Source: ChEMBL document CHEMBL3804769, “Antibacterial Diamines Targeting Bacterial Membranes” (J Med Chem, 2016)
